According to ChEMBL document CHEMBL4257576, “4-Iminooxazolidin-2-one as a Bioisostere of the Cyanohydrin Moiety: Inhibitors of Enterovirus 71 3C Protease” (J Med Chem, 2018):
Active and inactive are the calls of the source. The rule behind the calls is not given here.

Columns and labels:
Genome polyprotein = Genome polyprotein (Enterovirus A71, UniProt A0A1D8D5K2); assay: Inhibition of EV71 3C protease expressed in Escherichia coli BL21(DE3) using NMA-IEALFQGPPK(DNP)FR as substrate preincubated for 0.5 hrs followed by substrate addition by fluorescence assay
Sequence of Genome polyprotein (A0A1D8D5K2 whole entry): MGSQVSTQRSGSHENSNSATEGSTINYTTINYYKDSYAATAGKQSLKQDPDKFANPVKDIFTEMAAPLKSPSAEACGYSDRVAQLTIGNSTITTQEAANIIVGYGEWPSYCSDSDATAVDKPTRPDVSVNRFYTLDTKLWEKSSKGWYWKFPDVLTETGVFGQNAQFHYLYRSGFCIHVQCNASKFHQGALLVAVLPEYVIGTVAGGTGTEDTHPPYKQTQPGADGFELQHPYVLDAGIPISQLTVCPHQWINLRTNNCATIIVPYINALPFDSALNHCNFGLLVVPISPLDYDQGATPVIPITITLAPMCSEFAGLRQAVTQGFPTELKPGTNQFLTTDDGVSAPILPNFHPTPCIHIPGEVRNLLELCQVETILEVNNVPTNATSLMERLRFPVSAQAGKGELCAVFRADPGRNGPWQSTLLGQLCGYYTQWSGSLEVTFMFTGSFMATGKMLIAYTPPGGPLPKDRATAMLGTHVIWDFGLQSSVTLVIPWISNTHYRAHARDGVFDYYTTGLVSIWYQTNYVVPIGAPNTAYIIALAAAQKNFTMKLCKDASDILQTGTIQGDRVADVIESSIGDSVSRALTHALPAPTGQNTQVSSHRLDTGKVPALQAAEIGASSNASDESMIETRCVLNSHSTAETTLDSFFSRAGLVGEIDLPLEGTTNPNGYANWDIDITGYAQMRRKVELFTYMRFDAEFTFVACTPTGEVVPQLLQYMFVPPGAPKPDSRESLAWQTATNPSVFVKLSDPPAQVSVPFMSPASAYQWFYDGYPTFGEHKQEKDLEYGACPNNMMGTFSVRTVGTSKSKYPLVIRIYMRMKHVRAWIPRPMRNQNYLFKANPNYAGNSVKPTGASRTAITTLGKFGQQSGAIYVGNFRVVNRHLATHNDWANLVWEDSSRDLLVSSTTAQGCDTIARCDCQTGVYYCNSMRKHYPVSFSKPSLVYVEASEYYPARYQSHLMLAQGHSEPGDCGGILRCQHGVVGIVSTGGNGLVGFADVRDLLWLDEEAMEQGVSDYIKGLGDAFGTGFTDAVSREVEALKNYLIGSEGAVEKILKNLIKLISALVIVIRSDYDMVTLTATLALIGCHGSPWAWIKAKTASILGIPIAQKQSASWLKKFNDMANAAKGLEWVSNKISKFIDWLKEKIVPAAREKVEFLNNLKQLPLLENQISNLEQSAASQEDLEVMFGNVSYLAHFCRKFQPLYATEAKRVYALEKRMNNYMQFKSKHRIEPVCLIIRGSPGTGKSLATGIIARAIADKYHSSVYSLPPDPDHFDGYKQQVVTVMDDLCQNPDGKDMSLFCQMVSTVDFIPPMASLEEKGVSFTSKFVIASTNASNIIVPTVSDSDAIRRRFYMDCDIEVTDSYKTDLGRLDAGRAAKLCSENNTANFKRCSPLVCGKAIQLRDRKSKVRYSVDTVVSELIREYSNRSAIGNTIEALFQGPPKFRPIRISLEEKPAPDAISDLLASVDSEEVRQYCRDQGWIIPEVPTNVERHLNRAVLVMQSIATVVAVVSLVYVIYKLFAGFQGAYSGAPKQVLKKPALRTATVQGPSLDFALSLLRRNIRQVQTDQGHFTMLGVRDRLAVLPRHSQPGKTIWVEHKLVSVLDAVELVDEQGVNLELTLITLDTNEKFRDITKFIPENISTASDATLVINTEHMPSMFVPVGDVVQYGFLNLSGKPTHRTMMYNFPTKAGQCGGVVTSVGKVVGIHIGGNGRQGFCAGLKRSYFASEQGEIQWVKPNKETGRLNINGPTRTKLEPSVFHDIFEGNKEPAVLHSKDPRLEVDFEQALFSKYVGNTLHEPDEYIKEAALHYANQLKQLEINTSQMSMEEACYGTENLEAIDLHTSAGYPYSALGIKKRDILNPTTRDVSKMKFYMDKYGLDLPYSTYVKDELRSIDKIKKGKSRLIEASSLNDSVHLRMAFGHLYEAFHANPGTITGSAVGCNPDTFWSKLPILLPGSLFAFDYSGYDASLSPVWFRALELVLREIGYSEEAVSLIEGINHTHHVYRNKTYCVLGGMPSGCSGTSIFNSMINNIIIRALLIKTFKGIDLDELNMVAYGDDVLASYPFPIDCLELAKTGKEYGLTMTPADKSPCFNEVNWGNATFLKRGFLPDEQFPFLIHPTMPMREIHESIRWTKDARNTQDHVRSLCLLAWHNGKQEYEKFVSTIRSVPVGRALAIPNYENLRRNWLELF
How it was run: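 Values reported as Ki (µM), each the mean of three independent experiments with SEM (n=3).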

Enterovirus A71 = assay: Antiviral activity against Enterovirus A71 infected in human RD cells receiving pEV71-Luc subgenomic replicon stocks from HEK-293T cells; format: functional, organism-based; conditions: Enterovirus A
How it was run: (§1)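 Values (EC50, CC50) are the average of three independent experiments, with SEM (n = 3).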

[1] = Cytotoxicity in human RD cells assessed as reduction in cell viability incubated for 24 hrs by WST1 assay; format: cell-based; how it was run: as §1
[2] = Half life in human plasma by HPLC analysis; format: ADME, cell-free
How it was run: (§2)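 Compound was incubated in human or mouse plasma and its remaining level followed over time to obtain t1/2. Each point is n = 3 with standard deviation bars.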

[3] = Half life in ICR (CD-1) mouse plasma by HPLC analysis; format: ADME, cell-free; how it was run: as §2
[4] = Half life in human liver microsomes at 1 mg/ml in presence of NADPH regenerating system by HPLC analysis; format: ADME, microsome
How it was run: (§3)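 Human and mouse liver microsomes at 1.0 mg/mL. Compound disappearance was tracked over time to give half-life and intrinsic clearance (Clint, µL/min/mg). Data are the mean of triplicates with SD (n = 3).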

[5] = Half life in mouse liver microsomes at 1 mg/ml in presence of NADPH regenerating system by HPLC analysis; format: ADME, microsome; how it was run: as §3
[6] = Intrinsic clearance in human liver microsomes at 1 mg/ml in presence of NADPH regenerating system by HPLC analysis; format: ADME, microsome; conditions: read-out: CLH; how it was run: as §3
[7] = Intrinsic clearance in mouse liver microsomes at 1 mg/ml in presence of NADPH regenerating system by HPLC analysis; format: ADME, microsome; conditions: read-out: CLH; how it was run: as §3
[8] = molecular target: Genome polyprotein (Enterovirus A71) (UniProt A0A1D8D5K2); assay: Covalent binding affinity to EV71 3C protease expressed in Escherichia coli BL21(DE3) at 2 mg/ml incubated for 2 to 3 hrs and measured after trypsin digestion by LC-MS/MS analysis
Sequence of Genome polyprotein (Enterovirus A71) (A0A1D8D5K2 as listed by the source): as the sequence (A0A1D8D5K2 whole entry) above

[9] = Drug metabolism in PBS buffer at pH 7.4; format: physicochemical
[10] = Drug metabolism in ICR (CD-1) mouse plasma by UPLC/Q-TOF-MS analysis; format: ADME, cell-free
How it was run: (§4)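 Compound was incubated with mouse plasma for 60 min. LC/MS followed loss of the parent peak and appearance of a product peak by retention time, and the product was characterized by tandem MS.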

[11] = Retention time of compound in ICR (CD-1) mouse plasma by UPLC/Q-TOF-MS analysis; format: ADME, cell-free; how it was run: as §4

SMILES	Ki (Genome polyprotein)	EC50 (Enterovirus A71)	CC50 at 24 h [1]	further results
Cc1cc(C(=O)N[C@@H](Cc2ccc(F)cc2)C(=O)N[C@@H](C[C@@H]2CCCNC2=O)[C@@H](C#N)OC(=O)NC2CC2)no1	6210 nM	12.8 µM	> 100 µM	
Cc1cc(C(=O)N[C@@H](Cc2ccc(F)cc2)C(=O)N[C@@H](C[C@@H]2CCCNC2=O)[C@H]2OC(=O)N(C)C2=N)no1	280 nM	3.97 µM	> 100 µM	
Cc1cc(C(=O)N[C@@H](Cc2ccc(F)cc2)C(=O)N[C@@H](C[C@@H]2CCCNC2=O)[C@@H](O)C#N)no1	4 nM	0.088 µM	> 100 µM	half-life [2]: 11 min; half-life [3]: 7 min; half-life [4]: 8 min; half-life [5]: 6 min; microsomal CLint [6]: 87 µL/min/mg; microsomal CLint [7]: 116 µL/min/mg; Activity [8]: inactive
CCCCNC(=O)O[C@@H](C#N)[C@H](C[C@@H]1CCCNC1=O)NC(=O)[C@H](Cc1ccc(F)cc1)NC(=O)c1cc(C)on1	450 nM	0.69 µM	> 100 µM	
CCN1C(=N)[C@H]([C@H](C[C@@H]2CCCNC2=O)NC(=O)[C@H](Cc2ccc(F)cc2)NC(=O)c2cc(C)on2)OC1=O	3530 nM	17.2 µM	> 100 µM	
Cc1cc(C(=O)N[C@@H](Cc2ccc(F)cc2)C(=O)N[C@@H](C[C@@H]2CCCNC2=O)[C@H]2OC(=O)N(C3CC3)C2=N)no1	1710 nM	8.81 µM	> 100 µM	
Cc1cc(C(=O)N[C@@H](Cc2ccc(F)cc2)C(=O)N[C@@H](C[C@@H]2CCCNC2=O)[C@H](C#N)OC(=O)NC2CC2)no1	1280 nM	5.11 µM	> 100 µM	
CCCNC(=O)O[C@H](C#N)[C@H](C[C@@H]1CCCNC1=O)NC(=O)[C@H](Cc1ccc(F)cc1)NC(=O)c1cc(C)on1	183 nM	2.21 µM	> 100 µM	
CCNC(=O)O[C@@H](C#N)[C@H](C[C@@H]1CCCNC1=O)NC(=O)[C@H](Cc1ccc(F)cc1)NC(=O)c1cc(C)on1	51 nM	0.75 µM	> 100 µM	
Cc1cc(C(=O)N[C@@H](Cc2ccc(F)cc2)C(=O)N[C@@H](C[C@@H]2CCCNC2=O)[C@H](C#N)OC(=O)C2CC2)no1	560 nM	4.93 µM	> 100 µM	
CNC(=O)O[C@H](C#N)[C@H](C[C@@H]1CCCNC1=O)NC(=O)[C@H](Cc1ccc(F)cc1)NC(=O)c1cc(C)on1	46 nM	1 µM	> 100 µM	
Cc1cc(C(=O)N[C@@H](Cc2ccc(F)cc2)C(=O)N[C@@H](C[C@@H]2CCCNC2=O)[C@@H]2OC(=O)N(C)C2=N)no1	210 nM	1.03 µM	> 100 µM	
Cc1cc(C(=O)N[C@@H](Cc2ccc(F)cc2)C(=O)N[C@@H](C[C@@H]2CCCNC2=O)[C@@H](C#N)OC(=O)NC(C)C)no1	93 nM	1.73 µM	> 100 µM	
Cc1cc(C(=O)N[C@@H](Cc2ccc(F)cc2)C(=O)N[C@@H](C[C@@H]2CCCNC2=O)[C@H](C#N)OC(=O)C(C)C)no1	240 nM	2.61 µM	> 100 µM	
Cc1cc(C(=O)N[C@@H](Cc2ccc(F)cc2)C(=O)N[C@@H](C[C@@H]2CCCNC2=O)[C@H](C#N)OC(=O)N(C)C)no1		70.4 µM	> 100 µM	
CCCCN1C(=N)[C@@H]([C@H](C[C@@H]2CCCNC2=O)NC(=O)[C@H](Cc2ccc(F)cc2)NC(=O)c2cc(C)on2)OC1=O	2540 nM	12.7 µM	> 100 µM	
CCOC(=O)/C=C/[C@H](C[C@@H]1CCNC1=O)NC(=O)[C@@H](CC(=O)[C@@H](NC(=O)c1cc(C)on1)C(C)C)Cc1ccc(F)cc1				Activity [8]: Active
CNC(=O)O[C@@H](C#N)[C@H](C[C@@H]1CCCNC1=O)NC(=O)[C@H](Cc1ccc(F)cc1)NC(=O)c1cc(C)on1	71 nM	0.62 µM	> 100 µM	
CCNC(=O)O[C@H](C#N)[C@H](C[C@@H]1CCCNC1=O)NC(=O)[C@H](Cc1ccc(F)cc1)NC(=O)c1cc(C)on1	190 nM	3.58 µM	> 100 µM	
CCCN1C(=N)[C@H]([C@H](C[C@@H]2CCCNC2=O)NC(=O)[C@H](Cc2ccc(F)cc2)NC(=O)c2cc(C)on2)OC1=O	2600 nM	12.7 µM	> 100 µM	
CCN1C(=N)[C@@H]([C@H](C[C@@H]2CCCNC2=O)NC(=O)[C@H](Cc2ccc(F)cc2)NC(=O)c2cc(C)on2)OC1=O	220 nM	4.37 µM	> 100 µM	
CCN(C)C(=O)O[C@@H](C#N)[C@H](C[C@@H]1CCCNC1=O)NC(=O)[C@H](Cc1ccc(F)cc1)NC(=O)c1cc(C)on1		> 100 µM	> 100 µM	half-life [3]: > 120 min; Drug metabolism [9]: Metabolite_Notdetected
Cc1cc(C(=O)N[C@@H](Cc2ccc(F)cc2)C(=O)N[C@@H](C[C@@H]2CCCNC2=O)[C@H](C#N)OC(=O)Nc2ccccc2)no1		13.2 µM	> 100 µM	
CCCNC(=O)O[C@@H](C#N)[C@H](C[C@@H]1CCCNC1=O)NC(=O)[C@H](Cc1ccc(F)cc1)NC(=O)c1cc(C)on1	85 nM	0.16 µM	> 100 µM	half-life [3]: 12 min; Drug metabolism [9]: Metabolite_Detected; Drug metabolism [10]: Metabolite_Detected
CC(=O)O[C@@H](C#N)[C@H](C[C@@H]1CCCNC1=O)NC(=O)[C@H](Cc1ccc(F)cc1)NC(=O)c1cc(C)on1	64 nM	0.067 µM	> 100 µM	half-life [2]: 50 min; half-life [3]: 42 min; half-life [4]: 64 min
Cc1cc(C(=O)N[C@@H](Cc2ccc(F)cc2)C(=O)N[C@@H](C[C@@H]2CCCNC2=O)[C@H](C#N)OC(=O)NC(C)C)no1	36 nM	0.65 µM	> 100 µM	half-life [3]: 31 min; Drug metabolism [9]: Metabolite_Detected; Drug metabolism [10]: Metabolite_Detected; Retention_time [11]: 6.41 min
Cc1cc(C(=O)N[C@@H](Cc2ccc(F)cc2)C(=O)N[C@@H](C[C@@H]2CCCNC2=O)[C@@H]2OC(=O)N(C(C)C)C2=N)no1	61 nM	0.51 µM	> 100 µM	
CCCCNC(=O)O[C@H](C#N)[C@H](C[C@@H]1CCCNC1=O)NC(=O)[C@H](Cc1ccc(F)cc1)NC(=O)c1cc(C)on1	4780 nM	8.46 µM	> 100 µM	
Cc1cc(C(=O)N[C@@H](Cc2ccc(F)cc2)C(=O)N[C@@H](C[C@@H]2CCCNC2=O)[C@H](C#N)OC(=O)N2CCOCC2)no1		> 100 µM	> 100 µM	half-life [3]: > 120 min; Drug metabolism [9]: Metabolite_Notdetected
Cc1cc(C(=O)N[C@@H](Cc2ccc(F)cc2)C(=O)N[C@@H](C[C@@H]2CCCNC2=O)[C@H]2OC(=O)N(C(C)C)C2=N)no1	33 nM	0.1 µM	> 100 µM	half-life [2]: > 120 min; half-life [3]: > 120 min; half-life [4]: 76 min; half-life [5]: 74 min; microsomal CLint [6]: 9 µL/min/mg; microsomal CLint [7]: 9 µL/min/mg
